These results are taken from ChEMBL document CHEMBL1138692 (Bioorg Med Chem Lett, 2004).

Molecules are shown by their SMILES. Bounds are passed on as bounds.

What is called IC50 is the point on the concentration scale where inhibition reaches its midpoint. Lower therefore signals greater potency in that assay. The Ki is a dissociation constant, usually derived from enzyme kinetics or from competition with a known ligand. A higher Ki goes with a looser hold on the target. By bioavailability is commonly meant the share of a dose that reaches the circulation, judged against a reference dose that is usually intravenous. A lower bioavailability goes with little systemic uptake. In general, half-life refers to the time in which the quantity being followed falls by half. Read a high half-life as slow loss.

Data set [1] relates to MT4. As to the kind of experiment: Antiviral activity against PI resistant virus D545701 was determined in MT-4 cell line. The note with it: Homo sapiens. The format is functional, cell-based. The gist of the method: (§1)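 Antiviral IC50 measured in MT4 cells infected with the named HIV strain: wild-type HXB2, or the multi-PI-resistant EP13 or D545701.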
Data set [2] has as its system MT4. As to the kind of experiment: Antiviral activity against PI resistant virus EP13 was determined in MT-4 cell line. The conditions noted are these: Homo sapiens. The format is functional, cell-based. The gist of the method:
as §1

Data set [3] has as its system MT4. As to the kind of experiment: Antiviral activity against wild-type HIV virus (HXB2) was determined in MT-4 cell line. The format is functional, cell-based. The note with it: Homo sapiens. The gist of the method: as §1
Data set [4] has as its target Human immunodeficiency virus type 1 protease (Human immunodeficiency virus 1, UniProt Q72874). Put plainly: Inhibition of HIV-1 Protease activity.
Data set [5] can be described thus: Oral bioavailability in rat. The format is ADME, organism-based. The note with it: in vivo.
Data set [6] in a line: Half life period in rat. The conditions noted are these: in vivo. The format is ADME, organism-based.
For data set [7], the system named is MT4. Put plainly: Antiviral activity against PI resistant virus D545701 in MT-4 cell line. The format is functional, cell-based. The conditions noted are these: Homo sapiens. The gist of the method:
as §1

Data set [8] concerns MT4. As to the kind of experiment: Antiviral activity against wild-type HIV virus (HXB2) in MT-4 cell line. The class given is functional, cell-based. The note with it: Homo sapiens. Put shortly: as §1
Data set [9] deals with MT4. As to the kind of experiment: Antiviral activity against PI resistant virus EP13 in MT-4 cell line. The conditions noted are these: Homo sapiens. The class given is functional, cell-based. The gist of the method: as §1

Turning to `CC(=O)NCCCC(C)(C)CN(C[C@@H](O)[C@H](Cc1ccccc1)NC(=O)O[C@H]1CO[C@H]2OCC[C@H]21)S(=O)(=O)c1ccc2c(c1)OCO2`, the IC50 is 120 nM in the data set with MT4 [1], 30 nM with MT4 [2] and 23 nM in the data set on MT4 [3].

For the compound `COC(=O)NCCCCCC(C)(C)CN(C[C@@H](O)[C@H](Cc1ccccc1)NC(=O)O[C@H]1CO[C@H]2OCC[C@H]21)S(=O)(=O)c1ccc2c(c1)OCO2`, the IC50 in the data set with MT4 [1] turned out to be 65 nM; with MT4 [2] it was 46 nM; with MT4 [3], 5.5 nM. Also, the affinity in [4], expressed as Ki, was 0.00012 nM.

For `COC(=O)NCCCCC(C)(C)CN(C[C@@H](O)[C@H](Cc1ccccc1)NC(=O)O[C@H]1CO[C@H]2OCC[C@H]21)S(=O)(=O)c1ccc2c(c1)OCO2`, the bioavailability in [5] is 20%. Also, in [6], the half-life is 1.3 h. In addition, the figures for the IC50 with MT4 [1], with MT4 [2] and in the data set on MT4 [3] were 9.2 nM, 15 nM and 1.6 nM, respectively.

As to `Cc1c(O)cccc1C(=O)N[C@@H](CSc1ccccc1)[C@H](O)CN1C[C@H]2CCCC[C@H]2C[C@H]1C(=O)NC(C)(C)C`, the concentration for half-maximal inhibition (IC50) in the data set with MT4 [1] is more than 1000 nM; in the data set on MT4 [2] it was 450 nM; with MT4 [3], 320 nM.

Consider `CC(C)(CCCNS(C)(=O)=O)CN(C[C@@H](O)[C@H](Cc1ccccc1)NC(=O)O[C@H]1CO[C@H]2OCC[C@H]21)S(=O)(=O)c1ccc2c(c1)OCO2`, for which the concentration for half-maximal inhibition (IC50) in the data set on MT4 [1] is 150 nM; with MT4 [2] it was 47 nM; in the data set with MT4 [3], 33 nM.

Turning to `COC(=O)NCCCC(C)(C)CN(C[C@@H](O)[C@H](Cc1ccccc1)NC(=O)O[C@H]1CO[C@H]2OCC[C@H]21)S(=O)(=O)c1cccc(N)c1`, the figures for the IC50 in the data set with MT4 [1], in the data set on MT4 [2] and with MT4 [3] were 100 nM, 36 nM and 18 nM, respectively. In data set [4], the Ki turned out to be 0.00021 nM.

Take `CNC(=O)NCCCC(C)(C)CN(C[C@@H](O)[C@H](Cc1ccccc1)NC(=O)O[C@H]1CO[C@H]2OCC[C@H]21)S(=O)(=O)c1ccc2c(c1)OCO2`: the results for the IC50 in the data set with MT4 [1], in the data set on MT4 [2] and in the data set with MT4 [3] were 200 nM, 110 nM and 38 nM, respectively.

Regarding `COC(=O)NCCCC(C)(C)CN(C[C@@H](O)[C@H](Cc1ccccc1)NC(=O)O[C@H]1CO[C@H]2OCC[C@H]21)S(=O)(=O)c1ccc(N)cc1`, the 50% inhibitory concentration (IC50) is 95 nM in the data set with MT4 [7], 31 nM with MT4 [8] and 46 nM with MT4 [9]. Also, the affinity in [4] corresponds to a Ki of 0.00026 nM.

On to `COC(=O)NCCC(C)(C)CN(C[C@@H](O)[C@H](Cc1ccccc1)NC(=O)O[C@H]1CO[C@H]2OCC[C@H]21)S(=O)(=O)c1ccc2c(c1)OCO2`, for which the results for the IC50 in the data set on MT4 [1], with MT4 [2] and with MT4 [3] were 40 nM, 22 nM and 1.4 nM, respectively. The compound also returned a Ki in data set [4] of 0.00016 nM.

Turning to `CC(C)(CCCN)CN(C[C@@H](O)[C@H](Cc1ccccc1)NC(=O)O[C@H]1CO[C@H]2OCC[C@H]21)S(=O)(=O)c1ccc2c(c1)OCO2`, the IC50 is 730 nM in the data set with MT4 [7], 370 nM in the data set with MT4 [8] and 540 nM in the data set on MT4 [9].

Consider `CC(C)CN(C[C@@H](O)[C@H](Cc1ccccc1)NC(=O)O[C@H]1CCOC1)S(=O)(=O)c1ccc(N)cc1`, for which the IC50 in the data set with MT4 [1] is more than 1000 nM; in the data set on MT4 [2], 440 nM; in the data set with MT4 [3], 130 nM. In data set [4], this compound had a Ki of 0.057 nM.

Regarding `CC(C)(C)NC(=O)[C@@H]1CN(Cc2cccnc2)CCN1C[C@@H](O)C[C@@H](Cc1ccccc1)C(=O)N[C@H]1c2ccccc2C[C@H]1O`, the figures for the IC50 in the data set with MT4 [1], with MT4 [2] and in the data set with MT4 [3] were 440 nM, 330 nM and 50 nM, respectively.

Consider `COC(=O)NCCCC(C)(C)CN(C[C@@H](O)[C@H](Cc1ccccc1)NC(=O)O[C@H]1CO[C@H]2OCC[C@H]21)S(=O)(=O)c1ccc2c(c1)OCO2`, for which the results for the half-inhibitory concentration (IC50) with MT4 [1], in the data set on MT4 [2] and in the data set with MT4 [3] were 66 nM, 38 nM and 4.7 nM, respectively. In [4], this compound returned an inhibition constant (Ki) of 0.00052 nM.
